Ecoli rRNA inh = reduced GFP signal of wild-type E. coli, primary screen, bacterial rRNA inhibitor project, GFP/RFP fluorescence, OD600, single point; E. coli WT GFP vs humanized-ribosome RFP mutants, 24 h; stronger effect = lower value; DMSO median 0, no signal -100; GFP signal change (wild-type ribosome), % (concentration not given with the values); 1.6% of 350,000 active; AID 720706, 2013;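 active means significant combined selectivity score with lowered wild-type GFP, culture density cut under 30%, mutant RFP and density less affected; inactive means any of these conditions unmet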
DENV2 CPE rescue = inhibitors of DENV2 cytopathic effect, primary screen, cell-based, plate reader, single concentration; DENV2-infected cells, cytopathic effect rescue; CPE inhibition, % at 9.99 µM; 1.7% of 350,000 active; in the data active means CPE inhibition above about 20%, passing the limit was not always enough; inconclusive means no clear call, values can overlap the other calls; tested in BHK-21 cells
PGC1a acetyl inh = inhibitors of PGC1a acetylation signal, primary screen, cell-based, U2OS, AlphaScreen, inhibitor mode. AlphaScreen anti-acetyl-lysine; with virally co-expressed GCN5 acetyltransferase. inhibition, % at 15.6 µM. 0.17% of 350,000 active;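 active means every replicate shows inhibition of at least 40%; inconclusive means mean inhibition at least 40% but some replicate below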
FN deposit inh = inhibitors of fibronectin matrix deposition, primary screen, AH1F cells, Alexa488-fibronectin fluorescence, plate reader | 0.086% of 350,000 active | inhibition, % at 12.6 µM | AH1F fibroblasts, overnight | AID 743247, 2014;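 active means mean inhibition across replicates of 30% or more, regardless of how many single replicates reach that level; inconclusive means mean under 30% yet at least half of replicates reach 30%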
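Material: AH1F fibroblasts assembling fluorescent fibronectin matrix; amount: 10000 AH1F cells/well; medium: DMEM, 2% serum; reagent: Alexa488-fibronectin, 24 nM final in well; dosing: single compound dose, delivered by pin transfer; incubation: 1 h adhesion, overnight exposure; detection: fluorescence after three HBSS washes, excitation 485 nm, emission 525 nm; measure: fibronectin deposition inhibition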
PglD DTNB = C. jejuni PglD acetyltransferase inhibitors, primary screen, biochemical, DTNB colorimetric, single point; AID 602405, 2012; UDP-N-acetylbacillosamine N-acetyltransferase PglD (Campylobacter jejuni); inhibition, % at 12.5 µM; 0.098% of 360,000 active; purified PglD enzyme, DTNB colorimetric CoA detection; in the data active means inhibition above about 16%, passing the limit was not always enough; inconclusive means no clear call, values can overlap the other calls
HIV Env fusion = inhibitors of HIV-1 Env-driven cell-cell fusion, primary screen, HeLa-JRFL effector, CEM21 target cells, luciferase; inhibition, % at 12.3 µM; 1.1% of 360,000 active; AID 651610, 2012;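 active means mean replicate inhibition score of at least 50 and every replicate individually at or above 50; inconclusive means only one of the two criteria met; inactive means mean below 50 and not all replicates reaching 50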
Numbers stand for hits; n = inactive; u = inconclusive; x = no result shown; + = active, no number; ! = a repeat was not active; [ ] = remark or other dose. The list is not random: actives were taken first. Their share in the collection is about 3.5%.

SMILES	Ecoli rRNA inh	DENV2 CPE rescue	PGC1a acetyl inh	FN deposit inh	PglD DTNB	HIV Env fusion
COc1cccc(C(C)(O)c2nc(-c3ccc(S(C)(=O)=O)cc3)cs2)c1 (stereo not given)	n	n	n	n	n	64.0
C=CCNc1ccc2c(c1)OC[C@@H](CC(C)C)NS2(=O)=O	n	n	x	n	x	n
C[C@@H](O)C#Cc1cnc2c(c1)C(=O)N([C@@H](C)CO)C[C@H](C)[C@@H](CN(C)CC1CCCC1)O2	n	n	n	n	n	n
CCc1cc(/C(Cc2ccccn2)=N\O)c(O)cc1O	-32.7	n	n	n	n	x
COc1cc(C(=O)Nc2nc3ccccc3[nH]2)ccc1OC(F)F	n	n	n	n	x	n
O=C(NCc1cccnc1)C(=O)NCC(c1ccco1)N1CCN(c2ccccc2)CC1 (stereo not given)	n	21	n	n	n	x
COc1ccc(C[C@@H]2CCn3cc(nn3)COC[C@@H](Cc3ccccc3)NC2=O)cc1	n	x	x	n	x	x
C[C@@H](NC(=O)C[C@@H]1C[C@@H]2c3cc(NC(=O)Nc4ccccc4F)ccc3O[C@@H]2[C@H](CO)O1)c1ccccc1	n	n	n	x	n	n
CCS(=O)(=O)Nc1ccc2c(c1)C(=O)N(C)[C@@H]1CC[C@H](CC(=O)NC3CCCCC3)O[C@H]1CO2	n	76	n	n	n	n
COc1ccccc1NC(=O)N[C@@H]1CC[C@@H](CCNS(=O)(=O)c2ccc(Cl)cc2)O[C@@H]1CO	n	n	n	n	n	n
C[C@H](CO)N1C[C@H](C)[C@H](CN(C)S(=O)(=O)c2ccccc2)Oc2ncc(/C=C/c3ccccc3)cc2C1=O	n	u	n	n	n	73.7[16.7 µM]
CCNC(=O)C[C@@H]1CC[C@@H]2[C@H](COC[C@@H](O)CN2C(=O)Nc2ccc3c(c2)OCO3)O1	n	n	n	n	n	x
CNC(=S)N(CCc1c(C)[nH]c2ccc(OC)cc12)Cc1ccco1	-22.5	n	n	n	n	n
COc1ccc(C(C)=O)cc1CSc1nnnn1-c1ccc(O)cc1	-48.3	n	n	n	x	n
Cc1ccc(-c2csc(NC(=O)C3CCN(S(=O)(=O)c4cccs4)CC3)n2)cc1	x	x	x	n	x	63.4
C[C@@H](NC(=O)C[C@H]1CC[C@H]2[C@@H](COC[C@H](O)CN2C(=O)Nc2ccccc2)O1)c1ccccc1	n	50	n	n	n	x
CCOc1ccc(OCCCC(=O)Nc2cc(S(=O)(=O)N3CCOCC3)ccc2N2CCOCC2)cc1	n	n	n	n	n	x
COc1cc2c(cc1OC)CN(C(=O)[C@H]1[C@@H]3C(=O)O[C@@H](c4ccccc4)[C@@H](c4ccccc4)N3[C@@H](c3ccccc3OCCO)[C@]13C(=O)Nc1ccc(C#CCCO)cc13)CC2	x	n	x	x	n	n
N#C[C@@H]1[C@H](c2ccc(-c3ccccc3F)cc2)[C@@H](CO)N1C(=O)Cc1ccccc1	n	n	n	n	n	57.6[16.7 µM]
CN(Cc1ccccc1Cl)C(=O)C1CC(=O)N(c2ccc3c(c2)OCCO3)C1 (stereo not given)	n	n	n	n	n	n
O=C(N[C@@H]1CC[C@@H](CCNC(=O)C2CCC2)O[C@@H]1CO)c1ccccn1	n	n	n	x	n	n
COc1ccc2c3c([nH]c2c1)[C@@H](CO)N(C(=O)C1CCOCC1)CC31CN(C(=O)NC(C)C)C1	n	n	n	n	x	x
O=C1c2cccc(OCc3ccc(F)cc3)c2CCN1Cc1ccccc1	x	x	n	n	n	77
C[C@@H]1CN([C@H](C)CO)C(=O)c2cc(NC(=O)Cc3ccccc3)ccc2O[C@H]1CN(C)Cc1ccc(C(=O)O)cc1	n	n	n	n	n	n
Cc1c(C(=O)Nc2nccs2)sc2nc(-c3cccs3)cc(C(F)(F)F)c12	x	x	n	n	x	56.7
SMILES	Ecoli rRNA inh	DENV2 CPE rescue	PGC1a acetyl inh	FN deposit inh	PglD DTNB	HIV Env fusion
CCCCNC(=O)C1(C)CCN1C(=O)c1cncc(Br)c1 (stereo not given)	n	86	x	n	n	n
O=C1NC(=S)SC1=Cc1ccc(F)cc1	n	n	n	n	x	n
C[C@H]1CCCCO[C@H](CN(C)C(=O)Nc2cccc3ccccc23)[C@@H](C)CN([C@@H](C)CO)C(=O)c2cc(NS(=O)(=O)c3ccc(Cl)cc3)ccc2O1	n	44	n	n	n	n
O=C(NCCN1CCCCC1)[C@H]1[C@H](CO)[C@H]2Cn3c(cccc3=O)[C@@H]1N2C(=O)C1CC1	n	n	n	x	n	x
CC(C)(C)N1CC23C=CC(C[C@@H]2C1=O)O3 (stereo not given in full)	n	n	n	n	n	n
CC(C)C[C@H]1CNC(=S)N1C[C@H]1CCCN1C[C@H](Cc1ccc(O)cc1)N1C[C@H](Cc2ccccc2)N(CC2CCCCC2)C1=S	n	u	n	n	n	112
Cc1cccc(N2C(=O)N3[C@H](c4ccc(F)cc4)[C@@H]4C(=O)N(C5CCCCC5)C(=O)[C@@H]4[C@]3(Cc3ccc(Cl)cc3)C2=O)c1	n	n	n	n	n	91.1
OC[C@H]1[C@@H](c2ccc(-c3ccc(F)cc3)cc2)[C@@H]2CN(Cc3ccccn3)CCCCN12	n	29	n	x	n	x
COc1ccc(-c2csc3ncn(-c4ccccc4OC)c(=O)c23)cc1OC	-26	n	n	n	x	n
CCC(=O)N1C[C@H](C)[C@H](OC)CN(C)C(=O)c2cc(NC(=O)COC)ccc2OC[C@H]1C	n	21	n	n	n	x
C[C@H](CO)N1C[C@H](C)[C@@H](CN(C)C(=O)Nc2ccccc2)Oc2ncc(C#CC3CCCC3)cc2C1=O	n	n	n	n	n	n
CCn1c(/C=C/N(C)c2ccccc2)[n+](CC)c2ccc(Cl)cc21	x	x	n	n	n	70.3
